Data as given in ChEMBL document CHEMBL1156777, “Synthesis and antiprotozoal activity of cationic 1,4-diphenyl-1H-1,2,3-triazoles” (J Med Chem, 2010).

Experiments:
L6 = test: Cytotoxicity against rat L6 cells after 70 hrs by alamar blue assay; assay type: cell-based; details: L6, 70 h
In short: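 Cells were exposed to serial dilutions for 70 h at 37 °C, 5% CO₂, then given resazurin for 2–3 h. IC50 came from sigmoidal curves; two independent runs in duplicate. Top concentration was 90 μg/mL, converted to μM by molecular weight.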

Plasmodium falciparum = test: Antiplasmodial activity against chloroquine-resistant Plasmodium falciparum K1 infected in human erythrocytes after 48 hrs assessed as [3H]hypoxanthine incorporation by liquid scintillation counting; assay type: functional, organism-based
[1] = Selectivity index, ratio of IC50 for rat L6 cells to IC50 for Trypanosoma brucei rhodesiense STIB900; assay type: toxicity, cell-based; details: read-out: Ratio IC50
In short: (§1)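 Each index is L6 IC50 divided by parasite IC50. L6 values are from the 70 h resazurin assay. T. b. rhodesiense STIB900 values are from the 70 h resazurin assay. P. falciparum K1 values are from erythrocytic-stage [³H]-hypoxanthine incorporation: 48 h drug exposure, then 24 h with label. L. donovani values are from the 72 h axenic amastigote CellTiter assay.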

[2] = test system: Trypanosoma brucei rhodesiense; test: Antitrypanosomal activity against Trypanosoma brucei rhodesiense STIB900 after 70 hrs by alamar blue assay; assay type: functional, organism-based; details: STIB900, 70 h
Leishmania donovani = test: Antileishmanial activity against Leishmania donovani MHOM/SD/62/1S-CL2D; assay type: functional, organism-based
In short: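 Axenic amastigotes (MHOM/SD/62/1S-CL2_D) adapted from promastigotes and grown in amastigote medium at 37 °C. 6 × 10⁴ parasites per well were exposed to 2-fold serial dilutions for 72 h at 37 °C in humidified 5% CO₂. Growth was read with tetrazolium CellTiter reagent as absorbance at 490 nm. IC50 came from a four-parameter dose–response fit; duplicate determinations were averaged.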

[3] = Selectivity index, ratio of IC50 for rat L6 cells to IC50 for Plasmodium falciparum K1; assay type: toxicity, cell-based; details: read-out: Ratio IC50; in short: as §1
[4] = Selectivity index, ratio of IC50 for rat L6 cells to IC50 for Leishmania donovani MHOM/SD/62/1S-CL2D; assay type: toxicity, cell-based; details: read-out: Ratio IC50; in short: as §1
[5] = test system: Trypanosoma brucei rhodesiense; test: Antitrypanosomal activity against Trypanosoma brucei rhodesiense STIB900 infected in NMRI mouse assessed as mean parasitemia relaps day at 5 mg/kg, ip; assay type: functional; details: route intraperitoneal
In short: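 Female NMRI mice infected ip with 2 × 10⁴ STIB900 bloodstream forms. Groups of four dosed ip daily on days 3–6 postinfection; compounds in DMSO diluted with water to 10% final DMSO. Untreated infected controls. Tail-blood parasitaemia checked on days 7 and 10, twice weekly to day 30, then weekly to day 60. Relapse day recorded for mean relapse day; cure means parasite-free survival to day 60.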

Structure (SMILES) | IC50 (L6) [µM] | IC50 (Plasmodium falciparum) [µM] | selectivity ratio [1] | IC50 [2] [µM] | IC50 (Leishmania donovani) [µM] | selectivity ratio [3] | selectivity ratio [4] | Activity [5] [days]
CC(C)NC(=N)c1ccc(-c2cn(-c3ccc(C(=N)NC(C)C)cc3O)nn2)cc1 | > 178 | 0.8 | > 129 | 1.38 | > 100 | > 223 | – | –
CC(C)NC(=N)c1cccc(-n2cc(-c3cc(C(=N)NC(C)C)ccc3O)nn2)c1 | > 170 | 0.229 | > 16 | 10.9 | > 100 | > 742 | – | –
N=C(N)c1cccc(-c2cn(-c3cc(C(=N)N)ccc3O)nn2)c1 | > 209 | 8.93 | > 4 | 49.6 | > 100 | > 23 | – | –
COc1cc(C(=N)NC(C)C)ccc1-n1cc(-c2cccc(C(=N)NC(C)C)c2)nn1 | > 159 | 0.055 | > 81 | 1.96 | > 100 | > 2890 | – | –
COc1ccc(C(=N)NC(C)C)cc1-n1cc(-c2cccc(C(=N)NC(C)C)c2)nn1 | 131 | 0.125 | 13 | 10.1 | > 100 | 1050 | – | –
N=C(N)c1ccc(-c2cn(-c3cc(C(=N)N)ccc3O)nn2)cc1 | > 203 | 1.23 | > 31 | 6.64 | > 100 | > 165 | – | –
Oc1ccc(C2=NCCN2)cc1-n1cc(-c2cccc(C3=NCCN3)c2)nn1 | > 174 | 0.325 | > 2 | 102 | > 100 | > 535 | – | –
c1cc(C2=NCCN2)cc(-c2cn(-c3ccc(C4=NCCN4)cc3)nn2)c1 | 127 | 0.084 | 635 | 0.2 | > 100 | 1510 | – | –
COc1ccc(C(=N)NC(C)C)cc1-c1cn(-c2ccc(C(=N)NC(C)C)cc2)nn1 | > 177 | 0.026 | > 2300 | 0.077 | > 100 | > 6810 | – | –
N=C(N)c1ccc(-c2cn(-c3ccc(C(=N)N)cc3O)nn2)cc1 | > 216 | 0.17 | > 431 | 0.501 | > 100 | > 1270 | – | –
Oc1cc(C2=NCCN2)ccc1-c1cn(-c2cccc(C3=NCCN3)c2)nn1 | > 183 | 0.016 | > 302 | 0.606 | > 100 | > 11400 | – | –
c1cc(C2=NCCN2)cc(-n2cc(-c3ccc(C4=NCCN4)cc3)nn2)c1 | 133 | 0.095 | 289 | 0.461 | > 100 | 1400 | – | –
CC(C)NC(=N)c1cccc(-c2cn(-c3cccc(C(=N)NC(C)C)c3)nn2)c1 | > 184 | 0.118 | > 12 | 14.8 | > 100 | > 1560 | – | –
CC(C)NC(=N)c1cccc(-c2cn(-c3cc(C(=N)NC(C)C)ccc3O)nn2)c1 | > 167 | 0.739 | > 12 | 13.9 | > 100 | > 226 | – | –
CC(C)NC(=N)c1ccc(-n2cc(-c3cccc(C(=N)NC(C)C)c3)nn2)cc1 | > 190 | 0.038 | > 353 | 0.539 | > 100 | > 5000 | – | –
COc1cc(C(=N)NC(C)C)ccc1-n1cc(-c2ccc(C(=N)NC(C)C)cc2)nn1 | > 164 | 0.019 | > 500 | 0.328 | > 100 | > 8630 | – | –
CC(C)NC(=N)c1ccc(-c2cn(-c3cccc(C(=N)NC(C)C)c3)nn2)cc1 | 193 | 0.043 | 418 | 0.462 | 58 | 4490 | 3 | –
CC(C)NC(=N)c1cccc(-c2cn(-c3ccc(C(=N)NC(C)C)cc3O)nn2)c1 | > 187 | 1.19 | > 10 | 18.7 | > 100 | > 157 | – | –

Structure (SMILES) | IC50 (L6) [µM] | IC50 (Plasmodium falciparum) [µM] | selectivity ratio [1] | IC50 [2] [µM] | IC50 (Leishmania donovani) [µM] | selectivity ratio [3] | selectivity ratio [4] | Activity [5] [days]
COc1ccc(C2=NCCN2)cc1-n1cc(-c2ccc(C3=NCCN3)cc2)nn1 | > 170 | 0.022 | > 1050 | 0.162 | > 100 | > 7730 | – | –
Oc1ccc(C2=NCCN2)cc1-n1cc(-c2ccc(C3=NCCN3)cc2)nn1 | > 175 | 0.885 | > 9 | 19.6 | > 100 | > 198 | – | –
COc1cc(C(=N)NC(C)C)ccc1-c1cn(-c2cccc(C(=N)NC(C)C)c2)nn1 | > 170 | 0.034 | > 242 | 0.703 | 32 | > 5000 | > 5 | –
COc1cc(C2=NCCN2)ccc1-n1cc(-c2ccc(C3=NCCN3)cc2)nn1 | > 176 | 0.017 | > 261 | 0.675 | > 100 | > 10400 | – | –
COc1ccc(C(=N)NC(C)C)cc1-n1cc(-c2ccc(C(=N)NC(C)C)cc2)nn1 | > 173 | 0.195 | > 387 | 0.447 | > 100 | > 887 | – | –
COc1ccc(C2=NCCN2)cc1-n1cc(-c2cccc(C3=NCCN3)c2)nn1 | > 172 | 0.03 | > 22 | 7.83 | > 100 | > 5730 | – | –
CC(C)NC(=N)c1ccc(-c2cn(-c3cc(C(=N)NC(C)C)ccc3O)nn2)cc1 | > 170 | 5.27 | > 11 | 15.1 | > 100 | > 32 | – | –
COc1ccc(C(=N)NC(C)C)cc1-c1cn(-c2cccc(C(=N)NC(C)C)c2)nn1 | > 176 | 0.106 | > 141 | 1.25 | > 100 | > 1660 | – | –
Oc1ccc(C2=NCCN2)cc1-c1cn(-c2cccc(C3=NCCN3)c2)nn1 | > 183 | 0.052 | > 16 | 11.7 | > 100 | > 3520 | – | –
COc1cc(C2=NCCN2)ccc1-c1cn(-c2ccc(C3=NCCN3)cc2)nn1 | 142 | 0.011 | 1220 | 0.116 | > 100 | 12900 | – | –
Oc1cc(C2=NCCN2)ccc1-n1cc(-c2ccc(C3=NCCN3)cc2)nn1 | > 198 | 0.041 | > 198 | 0.998 | > 100 | > 4830 | – | –
c1cc(C2=NCCN2)cc(-c2cn(-c3cccc(C4=NCCN4)c3)nn2)c1 | > 197 | 0.365 | > 14 | 14.1 | > 100 | > 540 | – | –
COc1cc(C2=NCCN2)ccc1-n1cc(-c2cccc(C3=NCCN3)c2)nn1 | > 173 | 0.058 | > 93 | 1.87 | > 100 | > 2980 | – | –
COc1cc(C(=N)NC(C)C)ccc1-c1cn(-c2ccc(C(=N)NC(C)C)cc2)nn1 | > 166 | 0.013 | > 826 | 0.201 | > 100 | > 12800 | – | –
CC(C)NC(=N)c1cccc(-n2cc(-c3ccc(C(=N)NC(C)C)cc3O)nn2)c1.Cl.Cl | > 175 | 0.049 | > 2270 | 0.077 | > 100 | > 3570 | – | 18
COc1ccc(C(=N)N)cc1-c1cn(-c2cccc(C(=N)N)c2)nn1 | > 200 | 0.024 | > 121 | 1.65 | > 100 | > 8330 | – | –
COc1cc(C2=NCCN2)ccc1-c1cn(-c2cccc(C3=NCCN3)c2)nn1 | > 172 | 0.064 | > 43 | 4.02 | > 100 | > 2690 | – | –
Oc1cc(C2=NCCN2)ccc1-n1cc(-c2cccc(C3=NCCN3)c2)nn1 | > 187 | 0.159 | > 17 | 11.1 | > 100 | > 1180 | – | –
